Screens (PubChem)
An excerpt weighted towards active compounds, which were near 27% of everything screened.
CYP2C19 inhib – human CYP2C19 inhibition. P33261. CYP2C19 Supersomes, luciferin-H EGE luminescence, 30 min. inhibition, % at 5 µM. hit rate 21% among 96,000;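 active = CYP2C19 inhibition above a set limit at 5 µM in the primary screen, cut at about 50% in these data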
Cav3 T inh – inhibitors of human Cav3.2 T-type calcium channel; O95180; Cav3.2-expressing cells, Fluo-4 calcium fluorescence FDSS; hits give low values; B-score at 10 µM; hit rate 4% among 100,000; AID 449739;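 active = single-dose well whose peak fluorescence ratio is a statistical outlier from its plate by either plate-standardised score or position-corrected B-score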
CYP2C9 inhib – blocks human cytochrome P450 2C9; P11712; CYP2C9 Supersomes, luciferin-H conversion, luminescence; inhibition, % at 5 µM; hit rate 20% among 96,000;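 active = blocking of liver enzyme CYP2C9 beyond about 50% at 5 µM, limit read from the data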
Target sequence (P11712 whole entry, looked up): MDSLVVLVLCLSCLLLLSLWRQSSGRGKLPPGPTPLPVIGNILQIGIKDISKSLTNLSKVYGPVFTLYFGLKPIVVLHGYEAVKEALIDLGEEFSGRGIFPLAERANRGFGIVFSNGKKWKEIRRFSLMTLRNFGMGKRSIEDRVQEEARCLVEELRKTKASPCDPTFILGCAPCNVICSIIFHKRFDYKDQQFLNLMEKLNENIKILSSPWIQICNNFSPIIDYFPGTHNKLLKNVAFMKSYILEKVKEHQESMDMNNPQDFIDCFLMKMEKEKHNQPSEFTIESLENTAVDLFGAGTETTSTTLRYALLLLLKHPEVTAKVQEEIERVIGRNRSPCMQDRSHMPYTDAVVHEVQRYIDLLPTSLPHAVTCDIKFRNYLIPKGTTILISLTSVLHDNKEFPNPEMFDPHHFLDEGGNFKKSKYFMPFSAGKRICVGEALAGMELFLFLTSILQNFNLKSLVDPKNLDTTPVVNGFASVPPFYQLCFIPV
CYP2C19 activ – cytochrome P450 2C19 (human) activation | P33261 | recombinant CYP2C19, luciferin-H EGE luminescence; hits give high values; 0 = fully inhibited enzyme, 1 = untreated enzyme | activation factor at 5 µM | 96,000 tested, under 10 active | AID 1025;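 active = activation factor of at least 2 at 5 µM in the primary screen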
CYP2C9 activ – increases human cytochrome P450 2C9 activity. AID 1024. hit rate 1.4% among 96,000. activation factor at 5 µM. recombinant CYP2C9, luciferin-H conversion, luminescence; hits give high values; factor 1 = untreated enzyme, 0 = blocked. P11712;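 active = activation factor of 2 or more for CYP2C9 at a 5 µM dose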
HIV Rev-RRE inh – inhibitors of HIV-1 Rev-RRE RNA interaction. hit rate 0.79% among 97,000. Rev peptide-RRE RNA binding, FRET. inhibition, % at 8 µM. P05866. AID 704;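 active = inhibition above the screen-wide mean plus 3 SD, cut at about 35% in these data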
Target sequence (P05866 whole entry, looked up): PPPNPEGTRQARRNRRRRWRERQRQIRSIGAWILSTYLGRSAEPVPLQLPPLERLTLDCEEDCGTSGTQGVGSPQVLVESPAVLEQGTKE
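Assay system: Rev peptide and RRE RNA, both fluorescently labelled; times: 5 min preincubation and 15 min binding, 25 °C; detection: FRET, ex 480 nm, em 540 and 671 nm; read-out basis: % inhibition from 671/540 nm acceptor-to-donor ratio, scaled between controls; benchmarks: DMSO low control, neomycin B high control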
Of the large screens only hits and unclear results are named; the others gave an inactive call.

O=C1CSC(c2cccnc2)N1c1ccc(F)cc1 (stereo unspecified)	none
Cc1cc(NC(=O)COc2cccc(C)c2C)no1	none
Cc1cc(NC(=O)COc2cccc3cccnc23)no1	none (no result: CYP2C19 inhib, CYP2C9 inhib, CYP2C19 activ, CYP2C9 activ)
O=c1oc2c3c4c(cc2c2c1CCC2)OCCN4CCC3	none
COc1ccc(-n2c(SCC(N)=O)nnc2-c2ccc(NS(=O)(=O)c3ccc(C)cc3)cc2)cc1	CYP2C9 inhib 72.7
Cc1onc(-c2ccccc2)c1C(=O)Nc1ccc(S(=O)(=O)NC2=NCCCCC2)cc1	none
O=C(NC1CCCCC1)N1CCCC1	none (no result: CYP2C19 inhib, CYP2C9 inhib, CYP2C19 activ, CYP2C9 activ)
O=C(Nc1ccc(Cl)cc1)c1ccc(-n2cncn2)c([N+](=O)[O-])c1	CYP2C19 inhib 100, CYP2C9 inhib 98
Cc1cc(C(=O)N[C@H](c2ccccc2)[C@@]2(C)C[C@@H]2[C@@H](C)C(=O)Nc2ccc3ccccc3c2)no1	none (no result: CYP2C19 inhib, CYP2C9 inhib, CYP2C19 activ, CYP2C9 activ, HIV Rev-RRE inh)
CCOc1ccc2[nH]c(=O)c(CN(Cc3cccs3)Cc3nnnn3C(C)(C)CC)cc2c1	none
Cc1cc(C)n2cc(CSc3ncccc3C(=O)O)nc2n1	none
COc1cc(S(=O)(=O)Nc2cccc(C(=O)O)c2)c(OC)cc1Cl	none
COc1ccc(C2=NN(CN3C(=O)C(=O)c4ccccc43)C(c3ccc(C)cc3)C2)cc1 (stereo unspecified)	CYP2C19 inhib 51.1, CYP2C9 inhib 75.6
CCOC(=O)c1[nH]c(C)c(C(=O)N2CCOCC2)c1C	none
Oc1ccc(Cl)cc1-c1cc(-c2ccccc2Cl)[nH]n1	none (no result: CYP2C19 inhib, CYP2C9 inhib, CYP2C19 activ, CYP2C9 activ)
CCOc1ccc(S(=O)(=O)n2cc(-c3ccc(F)cc3)c(N)n2)cc1	none
COc1ccc(C(=O)CSc2nnc(CNc3nc(-c4ccccc4)cs3)n2C)cc1	CYP2C19 inhib 64, Cav3 T inh -5.7, CYP2C9 inhib 62
Cc1ccc(NC(=S)NC(NC(=O)c2ccco2)C(Cl)(Cl)Cl)cc1 (stereo unspecified)	CYP2C9 inhib 92
c1cc2c(cc1-c1cnc3n1CCC3)OCCO2	none
O=C(NC(CO)c1ccccc1)c1ccco1 (stereo unspecified)	none
Cc1cc(NC(=O)CSc2nc(-c3ccc(F)cc3)cs2)no1	none
Cc1ccc(OCC(=O)NCc2ccccn2)cc1	CYP2C19 inhib 76
O=C(O)c1cc(-c2ccccc2)nn1CC1CC(c2cccc([N+](=O)[O-])c2)=NO1 (stereo unspecified)	none (no result: CYP2C19 inhib, CYP2C9 inhib, CYP2C19 activ, CYP2C9 activ, HIV Rev-RRE inh)
CC(C)(C)C(=O)Nc1cccc(-c2nc3ccccc3[nH]2)c1	CYP2C19 inhib 53.0, CYP2C9 inhib 85.4
CN1CC(c2ccccc2)C2(SC(=S)N(Cc3ccco3)C2=O)C12C(=O)Nc1ccccc12 (stereo unspecified)	CYP2C19 inhib 96, Cav3 T inh -4.7, CYP2C9 inhib 95
O=S(Cc1ccc(Br)cc1)Cc1nnc(SCc2c(Cl)cccc2Cl)n1-c1ccccc1 (stereo unspecified)	CYP2C19 inhib 88, CYP2C9 inhib 80 (no result: Cav3 T inh)
Cc1cc(Cl)ccc1OCC(=O)Nc1ccccc1N1CCOCC1	CYP2C19 inhib 91, CYP2C9 inhib 94
O=C(N1CCC(O)(c2cccnc2)CC1)C12CC3CC(CC(C3)C1)C2	none
O=C(NCc1ccccc1)c1ccc(-c2ccc(F)cc2)o1	CYP2C19 inhib 55, CYP2C9 inhib 56
c1ccc2c(c1)CCN(Cc1nnnn1Cc1ccc3c(c1)OCO3)C2	none (no result: CYP2C19 inhib, CYP2C9 inhib, CYP2C19 activ, CYP2C9 activ)
O=C(OCC(=O)N(C1CCCCC1)C1CCCCC1)c1cnccn1	CYP2C19 inhib 54 (no result: HIV Rev-RRE inh)
CC(C)Oc1ccc(C(=O)N2CCCc3ccccc32)cc1	CYP2C19 inhib 97
CCCCC1C(=O)CC[C@H]2[C@@H]1CC(=O)[C@@H]2C/C=C\CCCC(=O)O (stereo partly specified)	none (no result: CYP2C19 inhib, CYP2C9 inhib, CYP2C19 activ, CYP2C9 activ, HIV Rev-RRE inh)
CS(=O)(=O)Nc1nc2n(n1)C(c1ccccc1)C=C(c1ccc(Br)cc1)N2 (stereo unspecified)	HIV Rev-RRE inh 61 (no result: Cav3 T inh)
O=C1c2c(O)cc(O)cc2O[C@H](c2ccc(O)c(O)c2)[C@@H]1O	none (no result: CYP2C19 inhib, CYP2C9 inhib, CYP2C19 activ, CYP2C9 activ, HIV Rev-RRE inh)
COc1ccc(-c2nnn(CC(=O)N(CC(=O)NCCC(C)C)c3ccccc3)n2)cc1OC	none
CCOc1cc(C2C(C(=O)O)c3cc(OCC)c(OCC)cc3C(=O)N2C)ccc1O (stereo unspecified)	none (no result: HIV Rev-RRE inh)
CCCCC(=O)Nc1ccc(NC(=O)c2ccccc2OC)cn1	CYP2C19 inhib 78, CYP2C9 activ 3.5
NC(=O)CSc1nc2scc(-c3ccco3)c2c(=O)n1-c1ccccc1	none
O=C(COC(=O)CCC(=O)c1ccc2c(c1)OCCO2)NCc1ccc2c(c1)OCO2	CYP2C9 inhib 80.7
COCCNc1c(-c2ccc(O)cc2)nc2ccc(Cl)cn12	none (no result: CYP2C19 inhib, CYP2C9 inhib, CYP2C19 activ, CYP2C9 activ)
Nc1nc(-c2c[nH]c3ccccc23)cs1	none
O=C(O)C1=C[C@H](C2CC2)C[C@H](OCCCCO)O1	none (no result: CYP2C19 inhib, CYP2C9 inhib, CYP2C19 activ, CYP2C9 activ, HIV Rev-RRE inh)
COCCN(C(=O)CN1CCc2ccccc2C1)c1c(N)n(Cc2ccccc2)c(=O)[nH]c1=O	none
COCCCNc1oc(-c2ccccc2OC)nc1C#N	none
Cc1ccccc1OCCCN1CCCC1	none
O=c1c2ccccc2ncn1CCCOc1ccccc1[N+](=O)[O-]	CYP2C19 inhib 52
O=C(Nn1c(Cc2cccs2)nc2ccccc2c1=O)c1cccs1	CYP2C19 inhib 84, CYP2C9 inhib 80 (no result: HIV Rev-RRE inh)
CN1CC=C2C(C#N)=C(N)C(C#N)(C#N)C(CCc3ccccc3)C2C1 (stereo unspecified)	none (no result: HIV Rev-RRE inh)
c1ccc(Cn2nnnc2C(c2ccccc2)N2CCN(c3nc4ccccc4s3)CC2)cc1 (stereo unspecified)	CYP2C19 inhib 57.8, CYP2C9 inhib 64.7
COc1cccc(N2CCN(Cc3ccsc3)CC2)c1	CYP2C19 inhib 90.7, CYP2C9 inhib 50.4 (no result: Cav3 T inh)
Clc1ccc(C(c2nnnn2C2CCCC2)N2CCSCC2)cc1 (stereo unspecified)	CYP2C19 inhib 63, CYP2C9 inhib 79
CCCCn1c(SCC(=O)NCc2ccco2)nc2cc(S(N)(=O)=O)ccc21	CYP2C19 inhib 56, CYP2C9 inhib 68
COc1ccc(C)cc1NC(=O)CSc1nnc(COc2ccc(Cl)cc2)n1Cc1ccco1	none
CCCCOc1ccc(-c2nnn(C(C)(C)C(=O)OC)n2)cc1	CYP2C9 inhib 57
CC(=O)c1c(C)[nH]c(C(=O)Nc2cc(C)cc(C)c2)c1C	CYP2C19 inhib 58, CYP2C9 inhib 84
CN(CC(=O)Nc1ccc(Cl)cc1)CC(=O)Nc1cc(Cl)ccc1C#N	CYP2C19 inhib 63 (no result: HIV Rev-RRE inh)
O=C(c1ccncc1)N(Cc1cc2ccccc2[nH]c1=O)C1CCCCC1	CYP2C19 inhib 90, CYP2C9 inhib 74
COc1ccc(NC(=O)c2ccccn2)cc1	none (no result: Cav3 T inh)
O=C(NCc1cccs1)C1CCN(c2ccc(S(=O)(=O)N3CCOCC3)cc2Cl)CC1	CYP2C9 inhib 58.5
CCOc1ccc(N/C=C/C(=O)c2ccc3ccccc3c2)c([N+](=O)[O-])c1	CYP2C9 activ 2.1
COc1ccc(Cn2nnnc2CN2CCc3ccccc32)cc1	CYP2C19 inhib 99, CYP2C9 inhib 92
